GRIN3A LBD mod – binders of NR3A ligand-binding domain, primary screen, biophysical, differential scanning fluorimetry, uHTS; AID 1259313, 2017; hit rate 2.5% among 340,000; Glutamate receptor ionotropic, NMDA 3A (GRIN3A) ligand-binding domain; NR3A LBD differential scanning fluorimetry, Tm shift; 0% = protein alone, 100% = glycine-bound protein; Tm shift relative to glycine control, % at 25 µM;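 active = melting temperature shift of at least 10% of the positive control shift, at one fixed dose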
Cardio protect – cardioprotection against H2O2-induced cell death, primary screen, uHTS, H9c2 cells, ATPLite luminescence | H9c2 cardiomyocytes, H2O2 injury protection, 2 h | protection from H2O2 cell death, % at 20 µM | hit rate 0.63% among 360,000 | AID 588492, 2011;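 active = compounds giving at least 50% protection of heart cells from peroxide-induced death in the single-dose screen, raw or plate-pattern-corrected value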;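 note: 0% = DMSO wells with peroxide and 100% = DMSO wells without peroxide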
SENP1 inh – human SENP1 catalytic domain inhibitors, primary screen, biochemical, FRET, uHTS; recombinant SENP1 catalytic domain, CyPet-SUMO1-YPet FRET cleavage; AID 624204, 2012; Sentrin-specific protease 1 (Homo sapiens), Q9P0U3; inhibition, % at 10 µM; hit rate 0.21% among 360,000;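 active = inhibition at least 30% at 10 µM, raw YFP signal under a set limit, fluorescence ratio 0.5 to 1.5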;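 note: 0% = enzyme with DMSO and 100% = no enzyme wells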
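Controls: no-enzyme wells low, DMSO-plus-enzyme wells high control. Test system: human recombinant His6-tagged SENP1 catalytic domain enzyme. Reagent: SFCypet-SUMO1-SFYpet FRET protein substrate, 25 nM final. Doses: one dose per compound, 10 µM, 0.5% DMSO. Detection: FRET, CFP and YFP emission. Timing: 50 min reaction at room temperature.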
iPSC survival up – enhancers of single-cell hiPSC survival, primary screen, ATPlite luminescence | hit rate 0.044% among 360,000 | AID 602274, 2012 | 100% = ROCK inhibitor wells, 0% = DMSO | survival enhancement, % at 20 µM; in the data active = survival enhancement above about 18%;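 note: cells exposed to compounds for 16 hours before the ATP read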
FAS-TE inh – FAS thioesterase domain inhibitors, primary screen, biochemical, fluorescence intensity, uHTS; Fatty acid synthase (Homo sapiens), P49327; recombinant FAS-TE, OMFH fluorogenic substrate, fluorescence endpoint; hit rate 0.67% among 360,000; inhibition, % at 15 µM;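 active = compounds whose normalised, plate-corrected inhibition of enzyme fluorescence in the single-dose primary screen is 50% or more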;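 note: 0% = DMSO with enzyme and 100% = substrate without enzyme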
Arrestin-AP2 inh – inhibitors of beta-arrestin/AP2 binding, primary screen, biochemical, GPCR trafficking, flow cytometry; beta-arrestin 1 C-terminal peptide binding to AP2 beta2-adaptin appendage (human); FITC-arrestin peptide / GST-AP2 beads; AP2 beta2 appendage carries R879A mutation; inhibition, % at 10 µM; hit rate 0.31% among 340,000; AID 504490, 2011;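 active = inhibition above a set limit, near 3 SD of compounds lacking own fluorescence, cut at about 54% in these data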;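 note: plate controls were DMSO wells for no effect and 5 µM unlabelled arrestin peptide for full effect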
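System: GST-AP2 R879A glutathione beads | Also added: FITC-arrestin peptide, 50 nM | Times: 12 min plus 1 h, RT | Signal: Bead flow cytometry, FITC channel | Buffer or medium: PBS with 0.05% Tween 20 and 0.1% BSA | Read-out basis: Percent drop in bead-associated FITC signal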
FAS-TE inh conf – FAS thioesterase domain inhibitors, confirmation, biochemical, fluorescence intensity, single concentration; shares compounds with FAS-TE inh; recombinant FAS-TE, OMFH fluorogenic substrate; inhibition, % at 15 µM; hit rate 45% among 2,300; AID 624325, 2012;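 active = compounds inhibiting the enzyme by at least 50% at 15 µM in any one of the replicates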;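 note: 0% = enzyme with DMSO only and 100% = wells lacking enzyme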
* hit, by the source's call; . = no result shown. Most compounds without a hit are left out; they make up all but 4% or so of the library.

SMILES | GRIN3A LBD mod | Cardio protect | SENP1 inh | iPSC survival up | FAS-TE inh | Arrestin-AP2 inh | FAS-TE inh conf
Cc1cc(C)c(O)c(-c2cc(C(=O)Nc3cccnc3)[nH]n2)c1 | 7.2 | 8.9 | 1.3 | -0.1 | -7.2 | 7.1 | .
C[C@@H]1CN([C@H](C)CO)S(=O)(=O)c2ccc(C#Cc3cccc(F)c3)cc2O[C@@H]1CN(C)C(=O)CN1CCOCC1 | . | 11.0 | -12.9 | -2.0 | 28.9 | . | .
Nc1nonc1-n1nnc(C(=O)N/N=C/c2ccco2)c1CSc1ccc(Cl)cc1 | . | -3.5 | -0.7 | 2.3 | -2.2 | . | .
CCOC(=O)/C(C#N)=C/c1c(N2CCN(Cc3ccc4c(c3)OCO4)CC2)nc2c(C)cccn2c1=O | -2.5 | 8.6 | -56.7 | 1.8 | 50.8* | 6.1 | -0.1
CN1c2ccccc2Oc2c(c(=O)n(C)c(=O)n2C)C1c1cccc([N+](=O)[O-])c1 (centres undefined) | 0.9 | 26.1 | 4.3 | -2.0 | 0.7 | -11.7 | .
COc1ccc(CN(Cc2cc3cccc(C)c3n3nnnc23)C(=O)N2CCOCC2)cc1 | 0.3 | 3.2 | -8.3 | -0.8 | 50.1* | -4.5 | 47.4*
CC(C)N1C(=O)S/C(=C\c2ccc(-c3ccc(Cl)c(C(=O)O)c3)o2)C1=O | 0.4 | -0.7 | -35.9 | -0.7 | 69.0* | 11.1 | 75.0*
C[C@]12C(=O)N(c3ccc(Cl)cc3)C(=O)N1[C@H]1c3ccccc3OC[C@@H]1[C@H]2c1ccccc1 | 0.9 | -0.5 | -0.7 | 12.8 | 92.9* | 2.6 | 12.1
O=C(Nc1ccccc1)c1ccc(Nc2c([N+](=O)[O-])cc([N+](=O)[O-])c3ccccc23)cc1 | 10.7* | -14.1 | 12.8 | 0.3 | 68.8* | 14.9 | 38.4
CCN1CCN(c2nc3c(c(=O)[nH]c(=O)n3C)n2Cc2cccc(C)c2)CC1 | . | 0.4 | 4.0 | 6.2 | -3.6 | . | .
O=C(NC1CCCC1)N[C@@H]1CC[C@@H](CC(=O)N2CCOCC2)O[C@@H]1CO | . | . | 1.4 | . | . | . | .
COc1cc(OC)cc(C2=Cc3ccc(OC)cc3C(CC(C)=O)N2c2ccc(-c3cccs3)cc2)c1 (centres undefined) | . | . | -36.9 | -0.8 | 22.7 | . | .
Cc1cccc([C@@H]2[C@@H]3C(=O)N(Cc4ccccc4)C(=O)[C@@H]3[C@]3(Cc4ccc(Cl)cc4)C(=O)N(c4ccccc4)C(=O)N23)c1 | -3.9 | -8.2 | 2.4 | -0.5 | 92.8* | -2.5 | 23.1
CC(C)Cn1c2c(c(O)c(C(=O)Nn3c(Cc4ccccc4)nc4ccccc4c3=O)c1=O)CCCC2 | -3.4 | -3.1 | 1.6 | -2.9 | 54.4* | 16.5 | 9.0
Cc1ccc(C)c(C(=O)COC(=O)c2cc([N+](=O)[O-])ccc2NCCO)c1 | -6.8 | -3.2 | -2.2 | -0.4 | 62.3* | 12.1 | 4.2
c1ccc(Cn2c(Cn3c(-c4cnccn4)nc4ccccc43)nc3ccccc32)cc1 | . | . | -8.0 | 0.3 | -0.2 | . | .
O=S(=O)(c1ccc(-c2csc(Nc3ccc(F)cc3)n2)cc1)N1CCCC1 | 23.6* | -12.0 | 3.8 | -0.5 | 65.2* | 42.1 | 45.7*
C=CCC[C@@H](Cc1ccc(F)cc1)C(=O)OC[C@H](Cc1c[nH]c2ccccc12)NC(=O)[C@H](CC=C)CC(=O)NCCO | -3.8 | 15.3 | -0.9 | 2.6 | 56.9* | 2.0 | 68.2*
CCN1/C(=C/c2ccc3cc(C)ccc3[n+]2CC)Sc2cc(C)ccc21 | -0.4 | -25.9 | 102.0 | -5.3 | -36.6 | -73.6 | .
COc1cc2c(cc1OC)/C(=C/C(=O)OCc1ccccc1)OC2 | . | . | 1.2 | . | . | . | .
O=C(NC12CC3CC(CC(C3)C1)C2)c1cc([N+](=O)[O-])ccc1N1CCOCC1 | 13.4* | 0.4 | -0.7 | 0.6 | 51.2* | 10.3 | 38.6*
